One assay has as its system SK-BR-3. In words: Antiproliferative activity against human SKBR3 cells. It counts as functional, cell-based. The gist of the method: (§1)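 Growth inhibition in SKBr3 (ER-negative, Her2-overexpressing) and MCF-7 (ER-positive) breast cancer cells, run per an earlier published protocol. Values are mean ± standard deviation of at least two separate experiments, each in triplicate.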

The test system of assay [1] is MCF7. Briefly: Antiproliferative activity against human MCF7 cells. It counts as functional, cell-based. The method, boiled down:
as §1

The target in assay [2] is T1, Heat shock protein HSP90 (Homo sapiens) (UniProt P07900+P08238). Briefly: Inhibition of Hsp90 in human MCF7 cells assessed as degradation of client protein Raf after 24 hrs by Western blot analysis. It counts as cell-based. The gist of the method: (§2)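 MCF-7 cells were treated with the compound across a concentration series. Cell lysates were then probed by western blot for the Hsp90 client proteins Raf and Akt, for Hsp90 itself, and for actin as a non-Hsp90-dependent control protein.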
A general note: A western blot detects proteins with antibodies after separation by electrophoresis.

For assay [3], the target named is T1, Heat shock protein HSP90 (Homo sapiens). Briefly: Inhibition of Hsp90 in human MCF7 cells assessed as degradation of client protein Akt after 24 hrs by Western blot analysis. The format is cell-based. The method, boiled down:
as §2

Assay [4] relates to MCF7. Briefly: Effect on Hsp90 protein level in human MCF7 cells at 0.1 to 2.5 uM after 24 hrs by Western blot analysis. It counts as functional, cell-based. The gist of the method: as §2

Among the data in ChEMBL document CHEMBL2311393 (Bioorg Med Chem Lett, 2013) are IC50, inhibition and Activity values, retold here.

The structures appear in SMILES notation. Active and inactive are the calls of the source. No cut-off for these calls is given here.

In general, IC50 refers to the concentration that inhibits the measured activity by half. Regarding `CC(C)=CCc1cc(C(=O)Nc2cc3ccc(OCCCN4CCN(C)CC4)c(C)c3oc2=O)ccc1O`, the IC50 with SK-BR-3 is 1010 nM; in the assay on MCF7 [1], 1200 nM.
Taken in the same sequence, the figures for `CC(C)=CCc1cc(C(=O)Nc2cc3ccc(OCCCN[C@@H]4C[C@H]5CC[C@@H]4C5)c(C)c3oc2=O)ccc1O` were 770 nM and 1030 nM.
On to `CC(C)=CCc1cc(C(=O)Nc2cc3ccc(OCCCNC(C)C)c(C)c3oc2=O)ccc1O`, for which the results for the IC50 in the assay with SK-BR-3 and in the assay with MCF7 [1] were 750 nM and 740 nM, respectively.
Taken in the same sequence, the figures for `CC(C)=CCc1cc(C(=O)Nc2cc3ccc(OCCCNCC(=O)O)c(C)c3oc2=O)ccc1O` were 7570 nM and 18100 nM.
As to `CC(C)=CCc1cc(C(=O)Nc2cc3ccc(OCCCN(C)C(C)C)c(C)c3oc2=O)ccc1O`, the IC50 in the assay with SK-BR-3 worked out at 570 nM; in the assay on MCF7 [1], 1050 nM.
Taken in the same sequence, the figures for `CC(C)=CCc1cc(C(=O)Nc2cc3ccc(OCCCNCCO)c(C)c3oc2=O)ccc1O` were 610 nM and 1560 nM.
Taken in the same sequence, the figures for `CC(C)=CCc1cc(C(=O)Nc2cc3ccc(OCCCN(C)C(C)(C)C)c(C)c3oc2=O)ccc1O` were 880 nM and 1140 nM.
For `CC(C)=CCc1cc(C(=O)Nc2cc3ccc(OCCCNC(C)(C)c4ccccc4)c(C)c3oc2=O)ccc1O`, the 50% inhibitory concentration (IC50) worked out at 960 nM in the assay with SK-BR-3 and 1070 nM in the assay on MCF7 [1].
With `CC(C)=CCc1cc(C(=O)Nc2cc3ccc(OCCCN4CCCCC4)c(C)c3oc2=O)ccc1O`, the half-inhibitory concentration (IC50) in the assay with SK-BR-3 and in the assay with MCF7 [1] was more than 50000 nM throughout.
Take `CC(C)=CCc1cc(C(=O)Nc2cc3ccc(OCCCNCC(C)C)c(C)c3oc2=O)ccc1O`: the values for the half-maximal inhibitory concentration (IC50) in the assay with SK-BR-3 and with MCF7 [1] were 1030 nM and 1320 nM, respectively.
Take `CC(C)=CCc1cc(C(=O)Nc2cc3ccc(OCCCN(C)C4CCCCC4)c(C)c3oc2=O)ccc1O`: the IC50 worked out at 970 nM in the assay on SK-BR-3 and 1080 nM with MCF7 [1].
Take `CCN(CC)CCCOc1ccc2cc(NC(=O)c3ccc(O)c(CC=C(C)C)c3)c(=O)oc2c1C`: the concentration for half-maximal inhibition (IC50) was 4900 nM with SK-BR-3 and 6390 nM in the assay with MCF7 [1].
Taken in the same sequence, the figures for `CC(C)=CCc1cc(C(=O)Nc2cc3ccc(OCCC4CCCCN4)c(C)c3oc2=O)ccc1O` (stereo not given) were 640 nM and 710 nM.
For the molecule `CC(C)=CCc1cc(C(=O)Nc2cc3ccc(OCC4CCN(C)C4)c(C)c3oc2=O)ccc1O` (stereo not given), the 50% inhibitory concentration (IC50) with SK-BR-3 is 920 nM; in the assay with MCF7 [1], 1550 nM.
Turning to `CC(=O)Oc1ccc(C(=O)Nc2cc3ccc(OCCC4CCCCN4)c(C)c3oc2=O)cc1CC=C(C)C` (stereo not given), the half-maximal inhibitory concentration (IC50) amounted to 640 nM in the assay with SK-BR-3 and 710 nM in the assay with MCF7 [1].
Taken in the same sequence, the figures for `CC(C)=CCc1cc(C(=O)Nc2cc3ccc(OCCCNC4CCCCC4)c(C)c3oc2=O)ccc1O` were 660 nM and 1070 nM.
On the same counts, the results for `CCCNCCCOc1ccc2cc(NC(=O)c3ccc(O)c(CC=C(C)C)c3)c(=O)oc2c1C` are 990 nM and 980 nM.
On the same counts, the results for `CC(C)=CCc1cc(C(=O)Nc2cc3ccc(OCCCN4CCCC4)c(C)c3oc2=O)ccc1O` are 720 nM and 990 nM.
Consider `CC(C)=CCc1cc(C(=O)Nc2cc3ccc(OCCCN4CCOCC4)c(C)c3oc2=O)ccc1O`, for which the half-inhibitory concentration (IC50) with SK-BR-3 and with MCF7 [1] was more than 50000 nM in each case.
In the case of `CC(C)=CCc1cc(C(=O)Nc2cc3ccc(OCCCNC(C)(C)C)c(C)c3oc2=O)ccc1O`, the 50% inhibitory concentration (IC50) turned out to be 660 nM in the assay with SK-BR-3 and 950 nM in the assay with MCF7 [1].
Taken in the same sequence, the figures for `CC(C)=CCc1cc(C(=O)Nc2cc3ccc(OCCCNCc4ccccc4)c(C)c3oc2=O)ccc1O` were 470 nM and 910 nM.
Turning to `CC(=O)Oc1ccc(C(=O)Nc2cc3ccc(OCC4CCCNC4)c(C)c3oc2=O)cc1CC=C(C)C` (stereo not given), the results for the half-inhibitory concentration (IC50) in the assay with SK-BR-3 and in the assay on MCF7 [1] were 620 nM and 820 nM, respectively.
On the same counts, the results for `COC(=O)CNCCCOc1ccc2cc(NC(=O)c3ccc(O)c(CC=C(C)C)c3)c(=O)oc2c1C` are 1060 nM and 2820 nM.
In the case of `CC(C)=CCc1cc(C(=O)Nc2cc3ccc(OCCCN(C)c4ccccc4)c(C)c3oc2=O)ccc1O`, the IC50 with SK-BR-3 and with MCF7 [1] was more than 50000 nM in each case.
As for `CC(C)=CCc1cc(C(=O)Nc2cc3ccc(OCCCN(C(C)C)C(C)C)c(C)c3oc2=O)ccc1O`, the half-maximal inhibitory concentration (IC50) in the assay on SK-BR-3 came to 1600 nM; in the assay with MCF7 [1], 1310 nM.
On the same counts, the results for `CC(C)=CCc1cc(C(=O)Nc2cc3ccc(OCCCNCC(N)=O)c(C)c3oc2=O)ccc1O` are 2290 nM and 1460 nM.
On the same counts, the results for `CC(C)=CCc1cc(C(=O)Nc2cc3ccc(OCCCN(C)Cc4ccccc4)c(C)c3oc2=O)ccc1O` are 10700 nM and 11500 nM.
Consider `CC(C)=CCc1cc(C(=O)Nc2cc3ccc(OCCCN[C@H](C)c4ccccc4)c(C)c3oc2=O)ccc1O`, for which the IC50 with SK-BR-3 is 1000 nM; with MCF7 [1], 1450 nM.
In the case of `CC(=O)Oc1ccc(C(=O)Nc2cc3ccc(OCC4CCN(C)C4)c(C)c3oc2=O)cc1CC=C(C)C` (stereo not given), the half-maximal inhibitory concentration (IC50) in the assay on SK-BR-3 worked out at 880 nM; in the assay on MCF7 [1] it was 1880 nM.
On the same counts, the results for `CC(C)=CCc1cc(C(=O)Nc2cc3ccc(OCCCN4CCNCC4)c(C)c3oc2=O)ccc1O` are 820 nM and 930 nM.
As for `CCNCCCOc1ccc2cc(NC(=O)c3ccc(O)c(CC=C(C)C)c3)c(=O)oc2c1C`, the concentration for half-maximal inhibition (IC50) with SK-BR-3 was 720 nM; with MCF7 [1], 980 nM.
Taken in the same sequence, the figures for `CCN(C)CCCOc1ccc2cc(NC(=O)c3ccc(O)c(CC=C(C)C)c3)c(=O)oc2c1C` were 730 nM and 2190 nM.
Taken in the same sequence, the figures for `CC(C)=CCc1cc(C(=O)Nc2cc3ccc(OCCCNc4ccccc4)c(C)c3oc2=O)ccc1O` were more than 50000 nM and more than 50000 nM.
For `CC(=O)Oc1ccc(C(=O)Nc2cc3ccc(OCC4CCCN(C)C4)c(C)c3oc2=O)cc1CC=C(C)C` (stereo not given), the half-maximal inhibitory concentration (IC50) in the assay with SK-BR-3 was determined as 740 nM; in the assay with MCF7 [1], 1650 nM.
Taken in the same sequence, the figures for `CC(C)=CCc1cc(C(=O)Nc2cc3ccc(OCC4CCCNC4)c(C)c3oc2=O)ccc1O` (stereo not given) were 600 nM and 790 nM.
Taken in the same sequence, the figures for `CC(C)=CCc1cc(C(=O)Nc2cc3ccc(OCC4CCCN(C)C4)c(C)c3oc2=O)ccc1O` (stereo not given) were 1300 nM and 2640 nM.
In the assay with SK-BR-3, `CO[C@@H]1[C@@H](O)[C@@H](O)[C@H](Oc2ccc3cc(NC(=O)c4ccc(O)c(CC=C(C)C)c4)c(=O)oc3c2C)OC1(C)C` registered a half-inhibitory concentration (IC50) of 10000 nM. This counts as double-digit micromolar.
`CCCN(CCC)CCCOc1ccc2cc(NC(=O)c3ccc(O)c(CC=C(C)C)c3)c(=O)oc2c1C`: the IC50 in the assay on SK-BR-3 and in the assay with MCF7 [1] was more than 50000 nM throughout.
On to `CC(C)=CCc1cc(C(=O)Nc2cc3ccc(OCCCNC45CC6CC(CC(C6)C4)C5)c(C)c3oc2=O)ccc1O`, for which the inhibition result in assay [2] and in assay [3] was “Dose-dependent effect” throughout. The 50% inhibitory concentration (IC50) with SK-BR-3 was 310 nM; in the assay on MCF7 [1], 320 nM. Further, the outcome with MCF7 [4] was inactive.
